In assay [1] the test system is Canavalia ensiformis. As to the kind of experiment: Inhibition of alpha-mannosidase from jack bean at 1 mM at pH 5. The method in brief: (§1)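 Glycosidase panel of commercial enzymes assayed at each enzyme's optimal pH with compound at 1 mM; percentage inhibition of enzyme activity calculated.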
Assay [2] concerns Canavalia ensiformis. Nature of the assay: Inhibition of beta-N-acetylglucosaminidase from jack bean at pH 5. Conditions: concentration not given here. Further details: concentration or dose not given beside the values.
Another assay is filed under the species Bos taurus. Nature of the assay: Inhibition of beta-N-acetylglucosaminidase from bovine kidney at pH 4. The note with it: concentration not given here. Set-up: concentration or dose not given beside the values.
Another assay has as its system Jurkat. Nature of the assay: Cytotoxicity against human Jurkat cells after 72 hrs by colorimetric assay. Type of assay: functional, cell-based. The note with it: Homo sapiens, Jurkat, 72 h; read-out: IC50.
For the next assay, the system named is A549. Nature of the assay: Cytotoxicity against human A549 cells after 72 hrs by colorimetric assay in presence of pan-caspase inhibitor zVAD-fmk. Type of assay: functional, cell-based.
Assay [3] relates to SK-BR-3. As to the kind of experiment: Cell cycle arrest in human SKBR3 cells by accumulation of cells at G1 phase at 50 uM after 48 hrs by propidium iodide-staining based flow cytometry (reference value: 54%). Type of assay: functional.
The subject of assay [4] is SK-BR-3. Nature of the assay: Cell cycle arrest in human SKBR3 cells by accumulation of cells at S phase at 50 uM after 48 hrs by propidium iodide-staining based flow cytometry (reference value: 30%). Type of assay: functional. On the technique in general: Flow cytometry measures light scatter and fluorescence of single cells or particles in a stream.
Assay [5] deals with SK-BR-3. As to the kind of experiment: Cell cycle arrest in human SKBR3 cells by accumulation of cells at G2/M phase at 50 uM after 48 hrs by propidium iodide-staining based flow cytometry (reference value: 16%). Type of assay: functional.
Assay [6] has as its system SK-BR-3. As to the kind of experiment: Cell cycle arrest in human SKBR3 cells by accumulation of cells at G2/M phase at 100 uM after 48 hrs by propidium iodide-staining based flow cytometry (reference value: 16%). Type of assay: functional.
Assay [7] concerns SK-BR-3. Nature of the assay: Cell cycle arrest in human SKBR3 cells by accumulation of cells at S phase at 200 uM after 48 hrs by propidium iodide-staining based flow cytometry (reference value: 30%). Type of assay: functional.
The subject of assay [8] is SK-BR-3. Nature of the assay: Cell cycle arrest in human SKBR3 cells by accumulation of cells at G2/M phase at 200 uM after 48 hrs by propidium iodide-staining based flow cytometry (reference value: 16%). It is filed as functional.
Assay [9] concerns SK-BR-3. As to the kind of experiment: Decrease in CDC25 mRNA level in human SKBR3 cells at 50 uM after 12 hrs by TLDA. Type of assay: functional, cell-based. An outline of the steps:
(§2)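 SKBR3 or MCF7 cells, 2×10⁵/well, treated with 50 µM for 12 h. Total RNA was column-purified and reverse-transcribed with random hexamers, then assayed on TaqMan low-density arrays. Expression was normalised to RPLP0, with fold change versus DMSO-vehicle cells calculated as 2^-ΔΔCT. Q-PCR run in duplicate per gene.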

Assay [10] deals with SK-BR-3. As to the kind of experiment: Decrease in hTERT mRNA level in human SKBR3 cells at 50 uM after 12 hrs by TLDA. It is filed as functional, cell-based. The method in brief:
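SKBR3 and MCF7 cells seeded at 2 × 10⁵ per well, treated 12 h with 50 µM compound (DMSO stock); total RNA extracted, cDNA made with random hexamers, gene expression profiled by TaqMan low-density arrays (qPCR, duplicate per gene). Normalised to RPLP0; fold change versus DMSO vehicle-treated cells, calculated as 2^-ΔΔCT.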

In a further assay the test system is MCF7. As to the kind of experiment: Decrease in ID1 mRNA level in human MCF7 cells at 50 uM after 12 hrs by TLDA. Type of assay: functional, cell-based. The method in brief: as §2
Assay [11] in a line: Cytotoxicity in human multiple myeloma cells assessed as early apoptotic cells at 100 uM after 24 hrs by annexin V/propidium iodide staining based flow cytometry (reference value: 0.1%). Type of assay: functional, Multiple myeloma cell.
Assay [12] is described as follows: Cytotoxicity in human multiple myeloma cells assessed as pre-necrotic cells at 100 uM after 24 hrs by annexin V/propidium iodide staining based flow cytometry (reference value: 42.1%). Type of assay: functional, Multiple myeloma cell.
The nature of assay [13]: Cytotoxicity in human B-CLL assessed as viable cells at 100 uM after 24 hrs by annexin V/propidium iodide staining based flow cytometry (reference value: 65.8 to 78%). It is filed as functional. The note with it: read-out: Activity.
The nature of assay [14]: Cytotoxicity in human B-CLL assessed as early apoptotic cells at 100 uM after 24 hrs by annexin V/propidium iodide staining based flow cytometry (reference value: 3.6 to 20.2%). Type of assay: functional.
The nature of assay [15]: Cytotoxicity in human B-CLL assessed as late apoptotic/necrotic cells at 100 uM after 24 hrs by annexin V/propidium iodide staining based flow cytometry (reference value: 10 to 14.7%). It is filed as functional.
Assay [16] is described as follows: Cytotoxicity in human B-CLL assessed as pre-necrotic cells at 50 uM after 24 hrs by annexin V/propidium iodide staining based flow cytometry (reference value: 1.3 to 3.7%). It is filed as functional.
Assay [17] can be described thus: Cytotoxicity in human B-CLL assessed as pre-necrotic cells at 200 uM after 24 hrs by annexin V/propidium iodide staining based flow cytometry (reference value: 1.3 to 3.7%). It is filed as functional.
For assay [18], the target named is T1, Tissue alpha-L-fucosidase (Bos taurus) (UniProt Q2KIM0).
T1 sequence (whole entry): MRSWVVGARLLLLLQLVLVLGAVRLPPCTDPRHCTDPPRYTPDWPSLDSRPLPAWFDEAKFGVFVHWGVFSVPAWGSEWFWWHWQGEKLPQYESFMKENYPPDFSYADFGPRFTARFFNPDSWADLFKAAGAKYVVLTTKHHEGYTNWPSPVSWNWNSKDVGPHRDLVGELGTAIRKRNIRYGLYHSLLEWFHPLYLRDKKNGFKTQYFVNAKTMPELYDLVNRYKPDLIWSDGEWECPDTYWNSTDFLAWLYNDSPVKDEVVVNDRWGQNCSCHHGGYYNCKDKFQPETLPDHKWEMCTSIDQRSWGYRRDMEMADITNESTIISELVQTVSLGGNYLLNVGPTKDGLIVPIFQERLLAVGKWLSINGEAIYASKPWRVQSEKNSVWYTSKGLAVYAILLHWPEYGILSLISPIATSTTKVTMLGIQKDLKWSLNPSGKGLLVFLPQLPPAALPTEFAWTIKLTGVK
Nature of the assay: Inhibition of alpha-L-fucosidase from bovine kidney at 1 mM at pH 6. The method in brief:
as §1

Assay [19] addresses Alpha-galactosidase (Coffea arabica) (UniProt Q42656). As to the kind of experiment: Inhibition of alpha-galactosidase from coffee beans at 1 mM at pH 6. The method in brief:
as §1

The source made the active and inactive calls. The calls are words filed in the database; no cut-off is given here. Bounds are passed on as bounds.

The text below walks through data of ChEMBL document CHEMBL1157882, “Novel 2-[(benzylamino)methyl]pyrrolidine-3,4-diol derivatives as alpha-mannosidase inhibitors and with antitumor activities against hematological and solid malignancies” (Bioorg Med Chem, 2010).

As a reminder, the inhibition is how much of the control response was suppressed. The IC50 is the point on the concentration scale where inhibition reaches its midpoint.

Sequence of Alpha-galactosidase (Coffea arabica) (Q42656 16-378 limits assumed): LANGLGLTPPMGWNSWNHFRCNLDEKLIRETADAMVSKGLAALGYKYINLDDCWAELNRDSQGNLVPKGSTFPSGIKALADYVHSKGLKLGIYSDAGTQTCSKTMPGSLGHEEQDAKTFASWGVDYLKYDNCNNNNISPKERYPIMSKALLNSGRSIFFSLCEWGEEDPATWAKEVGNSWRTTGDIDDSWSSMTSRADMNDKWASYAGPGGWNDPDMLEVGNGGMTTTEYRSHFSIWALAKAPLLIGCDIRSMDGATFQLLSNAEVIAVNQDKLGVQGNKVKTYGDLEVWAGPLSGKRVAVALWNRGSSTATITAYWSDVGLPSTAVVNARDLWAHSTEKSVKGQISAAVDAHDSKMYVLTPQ

On to `OC[C@H](NC[C@H]1NC[C@H](O)[C@@H]1O)c1ccc(-c2ccc(C(F)(F)F)cc2)cc1`, for which the inhibition was 98% in the assay with Canavalia ensiformis [1]; less than 10% in the assay with Canavalia ensiformis [2]; less than 10% in the assay filed under Bos taurus; less than 10% in assay [18]; less than 10% in [19]. Besides, in the assay on Jurkat, the half-maximal inhibitory concentration (IC50) came to 75 µM. In addition, the outcome with A549, in the assay with SK-BR-3 [9], in the assay with SK-BR-3 [10] and with MCF7 was Active. For the same compound, the Activity in the assay on SK-BR-3 [3] stood at 57%; in the assay with SK-BR-3 [4] it was 30%; with SK-BR-3 [5], 13%; in the assay with SK-BR-3 [6] it was 43%; in the assay on SK-BR-3 [7] it was 16%; with SK-BR-3 [8], 42%. Also, the Activity is recorded as 2.6% in assay [11]; 17% in [12]; 2.7% in assay [14]; 11.1% in assay [15]; 0.8% in assay [16]; 0.5% in assay [17]. In assay [13], the viability at 100 µM is 5.1%.
